APJ agonist = agonists of human apelin receptor APJ, primary screen, CHO-K1 cells, PathHunter beta-arrestin, luminescence | hit rate 0.11% among 330,000 | 0% DMSO wells, 100% apelin | activation, % at 20 µM;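 active means activation more than six SD over the plate average, tested at 20 µM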;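 further: 0% = DMSO alone and 100% = apelin-13 at 10 nM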
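Test system – PathHunter CHO-K1 APJ (AGTRL-1) beta-arrestin reporter cells · Input – 1000 cells/well · Compound – single test compound dose, 20 µM final, 1% DMSO · Times – compound stimulation 90 min at 25 °C, detection 60 min · Technique – beta-gal luminescence · Read-out basis – APJ–arrestin association signal · Control set – negative DMSO alone, positive Apelin-13 at 10 nM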
EBI2 block = EBI2 receptor antagonists, beta-arrestin recruitment, primary screen, cell-based, luminescence, 7a,25-OHC stimulation, uHTS; G-protein coupled receptor 183 (Homo sapiens), P32249; 7a,25-OHC stimulated; inhibition, % at 5 µM; hit rate 0.81% among 360,000; AID 651636, 2012; in the data active means inhibition above about 38%;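 further: enzyme fragment complementation signal reports receptor beta-arrestin coupling in cells; 0% = agonist plus DMSO wells and 100% = wells without agonist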
APJ antagonist = antagonists of human apelin receptor APJ, primary screen, CHO-K1 cells, beta-arrestin complementation, luminescence | inhibition, % at 20 µM | hit rate 0.32% among 330,000;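 active means inhibition above about 40% at 20 µM, limit read from the data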;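 further: cells challenged with 10 nM apelin-13 agonist together with compound; plate controls were apelin-13 plus DMSO wells for no effect and DMSO wells lacking apelin-13 for full effect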
CXCR6 inh = CXCR6 receptor inhibitors, primary screen, cell-based, beta-arrestin, luminescence, CHO-K1 PathHunter, 1536-well; hit rate 0.36% among 360,000; inhibition, % at 20 µM; C-X-C chemokine receptor type 6 (Homo sapiens), O00574; in the data active means inhibition above about 34%, passing the limit was not always enough;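 further: antagonist mode with CXCL16 agonist at 10 nM final; 0% = 10 nM CXCL16 with DMSO and 100% = unstimulated wells without agonist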
Target sequence (O00574 whole entry, looked up): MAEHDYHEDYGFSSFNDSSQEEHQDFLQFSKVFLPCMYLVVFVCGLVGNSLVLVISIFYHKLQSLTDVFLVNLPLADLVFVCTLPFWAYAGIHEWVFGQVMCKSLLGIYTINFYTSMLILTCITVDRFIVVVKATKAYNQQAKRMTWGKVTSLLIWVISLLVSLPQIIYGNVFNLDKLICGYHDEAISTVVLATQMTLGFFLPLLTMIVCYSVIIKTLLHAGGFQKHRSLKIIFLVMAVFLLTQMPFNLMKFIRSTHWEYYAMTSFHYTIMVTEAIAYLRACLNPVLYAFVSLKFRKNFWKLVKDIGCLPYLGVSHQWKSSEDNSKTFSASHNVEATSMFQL
m5-HT2A agonist = mouse Htr2a agonists via beta-arrestin recruitment, primary screen, cell-based, luminescence | AID 624169, 2012 | CHO-K1 mHTR2A beta-arrestin complementation; percent of 30 µM serotonin response | hit rate 0.66% among 360,000 | activation, % at 7.6 µM;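 active means activation above a run cutoff, the mean activation of all tested compounds plus 3 SD, cut at about 14% in these data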;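 further: 0% = plate median of compound wells and 100% = 30 µM serotonin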
CCR6 antagonist = CCR6 receptor antagonists, primary screen, cell-based, CHO-K1, luminescence, beta-arrestin, uHTS | C-C chemokine receptor type 6 (Homo sapiens), P51684 | CHO-K1 CCR6 PathHunter beta-arrestin, CCL20-stimulated | inhibition, % at 20 µM | hit rate 0.49% among 340,000;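 active means compounds whose inhibition of the agonist-driven luminescence signal at 20 µM reaches about 50%, limit read from the data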;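 further: cells stimulated with CCL20 at 14 nM final; plate controls were DMSO with CCL20 for no effect and DMSO without agonist for full effect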
MOR ag counter = OPRM1 agonists via beta-arrestin recruitment, confirmation, counter-screen for mouse HTR2A agonist project, cell-based, luminescence, single concentration | U2OS OPRM1 beta-arrestin PathHunter; DMSO 0%, DAMGO 9.3 µM 100% | activation, % at 9.3 µM | shares compounds with m5-HT2A agonist | hit rate 5.3% among 2,300;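 active means mean activation above the mean of DMSO-only wells plus 3 SD, cut at about 0.5% in these data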
m5-HT2A ag conf = mouse HTR2A agonists, beta-arrestin recruitment, confirmation, cell-based, luminescence, CHO-K1 PathHunter, triplicate. shares compounds with m5-HT2A agonist. DMSO 0%, 30 µM serotonin 100%. activation, % at 7.6 µM. hit rate 19% among 2,300;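 active means mean activation across triplicates above the hit threshold derived in the original primary screen, cut at about 15% in these data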
* hit, by the source's call. This is a sample that favours compounds with a hit; in the whole collection about 2.1% have one here.

Results for O=C(Nc1cnc2ccccn2c1=O)c1ccc(F)cc1 ?
APJ agonist: -1; EBI2 block: 2; APJ antagonist: -18; CXCR6 inh: 3; m5-HT2A agonist: 17*; CCR6 antagonist: 2; MOR ag counter: -1; m5-HT2A ag conf: -3

How did CC(C)N=c1c([N+](=O)[O-])nn(C)n1O do in these assays?
APJ agonist: -3; EBI2 block: 3; APJ antagonist: -21; CXCR6 inh: -11; m5-HT2A agonist: 15*; CCR6 antagonist: 14; MOR ag counter: -1; m5-HT2A ag conf: -3

How did Cc1ccc(S(=O)(=O)N(Cc2n[nH]c(=S)n2-c2ccccc2)c2ccccc2)cc1 do in these assays?
APJ agonist: 1; EBI2 block: -2; APJ antagonist: 0; CXCR6 inh: 1; m5-HT2A agonist: 7; CCR6 antagonist: 15

Results for CC1CCCCN1CCCNC(=O)c1ccc2nc(N3CCCCC3)sc2c1 (configuration not stated) ?
APJ agonist: 2; EBI2 block: -11; APJ antagonist: -3; CXCR6 inh: 0; m5-HT2A agonist: 17*; CCR6 antagonist: 9; MOR ag counter: -1; m5-HT2A ag conf: -6

Results for Cc1ccc(CNCC(O)(c2ccccc2)c2ccccc2)cc1 ?
APJ agonist: -2; EBI2 block: 7; APJ antagonist: -10; CXCR6 inh: -1; m5-HT2A agonist: 20*; CCR6 antagonist: 5; MOR ag counter: 0; m5-HT2A ag conf: -4

How did CC(=O)Nc1ccc(S(=O)(=O)N2CCC(=O)Nc3ccccc32)cc1 do in these assays?
APJ agonist: -4; EBI2 block: 2; APJ antagonist: 2; CXCR6 inh: 0; m5-HT2A agonist: -3; CCR6 antagonist: 6

What do the screens show for `Cc1ccc(C(=O)c2nc(C(=O)NCCO)nc3ccccc23)cc1`?
APJ agonist: -4; EBI2 block: 6; APJ antagonist: -2; CXCR6 inh: 0; m5-HT2A agonist: 16*; CCR6 antagonist: -8; MOR ag counter: -1; m5-HT2A ag conf: -3

How did C[C@@]12CCC3[C@@](CCC4[C@@]3(C)CCC[C@@]4(C)C(=O)N3CCCCC3)(CC1=O)C2 (some centres not stated) do in these assays?
APJ agonist: -2; EBI2 block: 6; APJ antagonist: 16; CXCR6 inh: -12; m5-HT2A agonist: 14*; CCR6 antagonist: 10; MOR ag counter: 0; m5-HT2A ag conf: -5

Results for Cc1ccnc(NC(=O)c2ccc(NC(=O)CC3SC(N4CCCC4)=NC3=O)cc2)c1 (configuration not stated) ?
APJ agonist: 0; EBI2 block: -8; APJ antagonist: 7; CXCR6 inh: 3; m5-HT2A agonist: 11; CCR6 antagonist: 4

What do the screens show for `C[C@@H]1CN[C@H](CCO)/C1=C\c1ccccc1`?
EBI2 block: -8; CXCR6 inh: -2; m5-HT2A agonist: 16*; CCR6 antagonist: 8; MOR ag counter: -1; m5-HT2A ag conf: 6

Results for O=C(Cn1ccnc1[N+](=O)[O-])N(CCO)CCO ?
EBI2 block: -5; CXCR6 inh: -11; m5-HT2A agonist: 7

Results for Cc1cccc(NC(=S)N2CCN(c3ccccc3F)CC2)c1C ?
APJ agonist: -3; EBI2 block: 2; APJ antagonist: -14; CXCR6 inh: -16; m5-HT2A agonist: 7; CCR6 antagonist: 5

What do the screens show for `O=C(O)c1cccc2c1Cc1cc([N+](=O)[O-])ccc1-2`?
EBI2 block: 2; CXCR6 inh: -4; m5-HT2A agonist: 15*; CCR6 antagonist: 3; MOR ag counter: 0; m5-HT2A ag conf: -1

How did Cc1onc(-c2ccccc2Cl)c1C(=O)N1C=CC(C(F)(F)F)=NCC1 do in these assays?
APJ agonist: -5; EBI2 block: -8; APJ antagonist: 13; CXCR6 inh: 10; m5-HT2A agonist: -2; CCR6 antagonist: 4

Results for COc1ccc(-c2noc(N3CCC(C(=O)NCc4ccccc4Cl)CC3)n2)cc1 ?
APJ agonist: 4; EBI2 block: 15; APJ antagonist: -2; CXCR6 inh: 1; m5-HT2A agonist: 1; CCR6 antagonist: 3

What do the screens show for `Cc1ccc(C(=O)NCCNC(=O)c2ccc(C)o2)o1`?
APJ agonist: -2; EBI2 block: -8; APJ antagonist: -54; CXCR6 inh: 4; m5-HT2A agonist: -4; CCR6 antagonist: -5

Results for CCN(CCO)c1ncnc2onc(-c3ccc(F)cc3)c12 ?
APJ agonist: -1; EBI2 block: -11; APJ antagonist: 13; CXCR6 inh: 5; m5-HT2A agonist: 4; CCR6 antagonist: 0

Results for COc1ccccc1OCCNC(=O)c1ccc(C)o1 ?
APJ agonist: -1; EBI2 block: -1; APJ antagonist: 12; CXCR6 inh: -2; m5-HT2A agonist: 15*; CCR6 antagonist: 2; MOR ag counter: -1; m5-HT2A ag conf: 1

How did Cc1ccc(S(=O)CCNC(=O)Cc2ccccc2)cc1 (configuration not stated) do in these assays?
APJ agonist: 1; EBI2 block: 0; APJ antagonist: 3; CXCR6 inh: -4; m5-HT2A agonist: -2; CCR6 antagonist: -14

How did Cc1[nH]c(=O)nc(SCc2ccc(Cl)c(Cl)c2)c1C#N do in these assays?
APJ agonist: 1; EBI2 block: 6; APJ antagonist: 2; CXCR6 inh: 4; m5-HT2A agonist: 15*; CCR6 antagonist: 7; MOR ag counter: 0.8*; m5-HT2A ag conf: 2

Results for COc1ccc(/C=C/C(=O)Nc2nonc2NC(C)=O)cc1 ?
APJ agonist: 0; EBI2 block: -6; APJ antagonist: 0; CXCR6 inh: 0; m5-HT2A agonist: 25*; CCR6 antagonist: -1; MOR ag counter: -1; m5-HT2A ag conf: -3

High-throughput results (PubChem BioAssay)
